Test results reported in ChEMBL document CHEMBL2311407, “Design and synthesis of diazatricyclodecane agonists of the G-protein-coupled receptor 119” (J Med Chem, 2013).
Converted amounts (≈) assume the structure as drawn.

What was measured:
[1] = AUC in Beagle dog at 1 mg/kg, iv; type: ADME, organism-based, Canis lupus familiaris; design: dose 1 mg/kg, route intravenous; settings: plasma
In short: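 Male beagle dogs received 1 mg/kg iv at 2 mL/kg in 5% dimethylacetamide/75% PEG200/20% (30% SBE-CD). Plasma concentrations are total drug. Values are the mean of two animals.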

[2] = Oral bioavailability in Sprague-Dawley rat at 30 mg/kg administered as spray dried dispersion; type: ADME, organism-based; settings: in vivo
In short: (§1)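 Rats were dosed po at 0.6 mL/kg with a 25% amorphous spray dried dispersion (with HPMCAS-HF) in 20 mM Tris buffer with 0.5% methylcellulose + 0.5% HPMCAS-HF, pH 7.4. Plasma concentrations are total drug. Data are mean ± SD of three animals. F is based on 1 mg/kg rat iv data.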

[3] = Tmax in Sprague-Dawley rat at 30 mg/kg, po administered as spray dried dispersion; type: ADME, organism-based; design: dose 30 mg/kg, route oral; settings: in vivo
[4] = Cmax in Sprague-Dawley rat at 30 mg/kg, po administered as spray dried dispersion; type: ADME, organism-based; design: dose 30 mg/kg, route oral; settings: in vivo; in short: as §1
[5] = AUC in Sprague-Dawley rat at 30 mg/kg, po administered as spray dried dispersion; type: ADME, organism-based; design: dose 30 mg/kg, route oral; settings: plasma; in short: as §1
[6] = Oral bioavailability in Sprague-Dawley rat at 3 mg/kg administered as spray dried dispersion; type: ADME, organism-based; settings: in vivo; in short: as §1
[7] = Tmax in Sprague-Dawley rat at 3 mg/kg, po administered as spray dried dispersion; type: ADME, organism-based; design: dose 3 mg/kg, route oral; settings: in vivo; in short: as §1
[8] = Cmax in Sprague-Dawley rat at 3 mg/kg, po administered as spray dried dispersion; type: ADME, organism-based; design: dose 3 mg/kg, route oral; settings: in vivo; in short: as §1
[9] = AUC in Sprague-Dawley rat at 3 mg/kg, po administered as spray dried dispersion; type: ADME, organism-based; design: dose 3 mg/kg, route oral; settings: plasma; in short: as §1
[10] = Oral bioavailability in Sprague-Dawley rat at 30 mg/kg administered as milled material in 0.5% methylcellulose; type: ADME, organism-based; settings: in vivo
In short: (§2)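 Rat po dosing of milled material (2−25 μm premilling, about 190 nm postmilling) suspended in 0.5% methylcellulose. Plasma concentrations are total drug. Data are mean ± SD of three animals. F is calculated from 1 mg/kg rat iv data.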

[11] = Tmax in Sprague-Dawley rat at 30 mg/kg, po dosing of milled material in 0.5% methylcellulose; type: ADME, organism-based; design: dose 30 mg/kg, route oral; settings: in vivo
In short: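 Nanomilled material (about 190 nm after milling) was suspended in 0.5% methylcellulose and dosed orally to rats. Plasma concentrations are reported as total drug. Values are mean ± SD from three animals.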

[12] = Cmax in Sprague-Dawley rat at 30 mg/kg, po dosing of milled material in 0.5% methylcellulose; type: ADME, organism-based; design: dose 30 mg/kg, route oral; settings: in vivo; in short: as §2
[13] = AUC in Sprague-Dawley rat at 30 mg/kg, po dosing of milled material in 0.5% methylcellulose; type: ADME, organism-based; design: dose 30 mg/kg, route oral; settings: in vivo; in short: as §2
[14] = Oral bioavailability in Sprague-Dawley rat at 3 mg/kg dosed as milled material in 0.5% methylcellulose; type: ADME, organism-based; settings: in vivo; in short: as §2
[15] = Tmax in Sprague-Dawley rat at 3 mg/kg, po dosing of milled material in 0.5% methylcellulose; type: ADME, organism-based; design: dose 3 mg/kg, route oral; settings: in vivo; in short: as §2
[16] = Cmax in Sprague-Dawley rat at 3 mg/kg, po dosing of milled material in 0.5% methylcellulose; type: ADME, organism-based; design: dose 3 mg/kg, route oral; settings: in vivo; in short: as §2
[17] = AUC in Sprague-Dawley rat at 3 mg/kg, po dosing of milled material in 0.5% methylcellulose; type: ADME, organism-based; design: dose 3 mg/kg, route oral; settings: in vivo; in short: as §2
[18] = Oral bioavailability in Sprague-Dawley rat at 3 mg/kg administered in 0.5% methylcellulose; type: ADME, organism-based; settings: in vivo
In short: (§3)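 Rats were dosed orally at 3 mg/kg in 0.5% methylcellulose. Plasma concentrations are total drug. Data are mean ± SD of three animals. F is based on 1 mg/kg rat iv PK.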

[19] = Tmax in Sprague-Dawley rat at 3 mg/kg, po dosing in 0.5% methylcellulose; type: ADME, organism-based; design: dose 3 mg/kg, route oral; settings: in vivo; in short: as §3
[20] = Cmax in Sprague-Dawley rat at 3 mg/kg, po dosing in 0.5% methylcellulose; type: ADME, organism-based; design: dose 3 mg/kg, route oral; settings: in vivo; in short: as §3
[21] = AUC in Sprague-Dawley rat at 3 mg/kg, po dosing in 0.5% methylcellulose; type: ADME, organism-based; design: dose 3 mg/kg, route oral; settings: in vivo; in short: as §3
[22] = Volume of distribution at steady state in Sprague-Dawley rat at 1 mg/kg, iv; type: ADME, organism-based; design: dose 1 mg/kg, route intravenous; settings: in vivo, read-out: Vdss
In short: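 Rats received an iv dose of 1 mpk in a vehicle of 10% N-methylpyrrolidone and 90% SBE-CD solution prepared at 30%. Plasma concentrations are total drug. Values are mean ± SD from three animals.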

[23] = Clearance in Sprague-Dawley rat at 1 mg/kg, iv; type: ADME, organism-based; design: dose 1 mg/kg, route intravenous; settings: in vivo
In short: (§4)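 Rats received 1 mg/kg iv in 10% N-methylpyrrolidone and 90% of a 30% SBE-CD solution. Plasma concentrations are total drug. Data are mean ± SD of three animals.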

[24] = Half life in Sprague-Dawley rat at 1 mg/kg, iv; type: ADME, organism-based; design: dose 1 mg/kg, route intravenous; settings: in vivo; in short: as §4
[25] = AUC in Sprague-Dawley rat at 1 mg/kg, iv; type: ADME, organism-based; design: dose 1 mg/kg, route intravenous; settings: plasma; in short: as §4
[26] = Thermodynamic solubility of the compound in PBS at pH 7.4; type: physicochemical; settings: read-out: Therm_solubility

SMILES: Cc1c(Oc2ccc(-n3cnnn3)cc2F)ncnc1N1C2CC3CC1CC(C2)N3C(=O)OC1(C)CC1
- AUC [1]: 4730 ng·h/mL
- bioavailability [2]: > 100%
- Tmax [3]: 4 h
- Cmax [4]: 3490 ng/mL
- AUC [5]: 49100 ng·h/mL
- bioavailability [6]: > 100%
- Tmax [7]: 4.7 h
- Cmax [8]: 484 ng/mL
- AUC [9]: 6140 ng·h/mL
- bioavailability [10]: 31%
- Tmax [11]: 6 h
- Cmax [12]: 912 ng/mL
- AUC [13]: 12500 ng·h/mL
- bioavailability [14]: 78%
- Tmax [15]: 4.7 h
- Cmax [16]: 255 ng/mL
- AUC [17]: 3180 ng·h/mL
- bioavailability [18]: 7.6%
- Tmax [19]: 3 h
- Cmax [20]: 24.2 ng/mL
- AUC [21]: 312 ng·h/mL
- Vd [22]: 3.96 L/kg
- clearance [23]: 13.2 mL/min/kg
- half-life [24]: 4.34 h
- AUC [25]: 1360 ng·h/mL
- solubility thermodynamic [26]: 0.7 µg/mL (≈ 1.38 µM)
